From ChEMBL document CHEMBL1140227, “Histone deacetylase inhibitors through click chemistry” (J Med Chem, 2008)

Experiments:
Format in all cases: functional
UACC-257 = test: Growth inhibition of human UACC257 cells at 10 uM relative to control; conditions: values are per cent of control
In short: (§1)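 Single-dose NCI human tumour cell line screen, run by the NIH. Percent inhibition of cell line growth was calculated by comparison with untreated samples.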

HT-29 = test: Growth inhibition of human HT-29 cells at 10 uM relative to control; conditions: values are per cent of control
In short: (§2)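 Single-dose preliminary screen in the NCI human cancer cell line panel, run by the NIH. Percent inhibition of cell line growth was calculated by comparison with untreated samples.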

SF-295 = test: Growth inhibition of human SF295 cells at 10 uM relative to control; conditions: values are per cent of control; in short: as §2
Malme-3M = test: Growth inhibition of human MALME-3M cells at 10 uM relative to control; conditions: values are per cent of control; in short: as §2
CAKI-1 = test: Growth inhibition of human Caki1 cells at 10 uM relative to control; conditions: values are per cent of control; in short: as §2
HL-60(TB) = test: Growth inhibition of human HL-60(TB) cells at 10 uM relative to control; conditions: read-out: INH
In short: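 Single-dose cell line screen run by the NCI (NIH) in its human cancer cell line panel, which includes the leukemia line HL-60(TB). Percent growth inhibition was calculated by comparison with untreated samples.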

U-251 = test: Growth inhibition of human U251 cells at 10 uM relative to control; conditions: values are per cent of control; in short: as §1
PC-3 = test: Growth inhibition of human PC3 cells at 10 uM relative to control; conditions: values are per cent of control; in short: as §2
SK-OV-3 = test: Growth inhibition of human SKOV3 cells at 10 uM relative to control; conditions: values are per cent of control; in short: as §2
MDA-MB-468 = test: Growth inhibition of human MDA-MB-468 cells at 10 uM relative to control; conditions: values are per cent of control; in short: as §2
SF-539 = test: Growth inhibition of human SF539 cells at 10 uM relative to control; conditions: values are per cent of control; in short: as §2
UO-31 = test: Growth inhibition of human UO31 cells at 10 uM relative to control; conditions: values are per cent of control; in short: as §1
NCI-H460 = test: Growth inhibition of human NCI-H460 cells at 10 uM relative to control; conditions: values are per cent of control; in short: as §2
Leukemia cell = test: cells; conditions: Homo sapiens
MOLT-4 = test: Growth inhibition of human MOLT4 cells at 10 uM relative to control; conditions: values are per cent of control; in short: as §2
cells [1] = conditions: Homo sapiens, Cancer cell lines
OVCAR-8 = test: Growth inhibition of human OVCAR8 cells at 10 uM relative to control; conditions: values are per cent of control; in short: as §2
cells [2] = conditions: Homo sapiens, Cancer cell lines; remark: listed apart in the source
SNB-19 = test: Growth inhibition of human SNB19 cells at 10 uM relative to control; conditions: values are per cent of control; in short: as §2
OVCAR-4 = test: Growth inhibition of human OVCAR4 cells at 10 uM relative to control; conditions: values are per cent of control; in short: as §2
M14 = test: Growth inhibition of human M14 cells at 10 uM relative to control; conditions: values are per cent of control; in short: as §2
A549 = test: Growth inhibition of human A549 cells at 10 uM relative to control; conditions: values are per cent of control; in short: as §2
cells [3] = conditions: Homo sapiens, Cancer cell lines; remark: listed apart in the source
HCT-116 = test: Growth inhibition of human HCT116 cells at 10 uM relative to control; conditions: values are per cent of control; in short: as §2
MCF7 = test: Growth inhibition of human MCF7 cells at 10 uM relative to control; conditions: values are per cent of control; in short: as §2
K562 = test: Growth inhibition of human K562 cells at 10 uM relative to control; conditions: values are per cent of control; in short: as §2
NCI-H226 = test: Growth inhibition of human NCI-H226 cells at 10 uM relative to control; conditions: values are per cent of control; in short: as §2
COLO 205 = test: Growth inhibition of human COLO205 cells at 10 uM relative to control; conditions: values are per cent of control; in short: as §2
NCI/ADR-RES = test: Growth inhibition of human NCI/ADR-RES cells at 10 uM relative to control; conditions: values are per cent of control; in short: as §2
UACC-62 = test: Growth inhibition of human UACC62 cells at 10 uM relative to control; conditions: values are per cent of control; in short: as §1
SK-MEL-2 = test: Growth inhibition of human SK-MEL-2 cells at 10 uM relative to control; conditions: values are per cent of control; in short: as §2
[4] = Growth inhibition of human RPMI8266 cells at 10 uM relative to control; conditions: values are per cent of control; in short: as §2
MDA-MB-435 = test: Growth inhibition of human MDA-MB-435 cells at 10 uM relative to control; conditions: values are per cent of control; in short: as §2
Melanoma cell = test: cells; conditions: Homo sapiens
HOP-62 = test: Growth inhibition of human HOP62 cells at 10 uM relative to control; conditions: values are per cent of control; in short: as §2
OVCAR-5 = test: Growth inhibition of human OVCAR5 cells at 10 uM relative to control; conditions: values are per cent of control; in short: as §2
EKVX = test: Growth inhibition of human EKVX cells at 10 uM relative to control; conditions: values are per cent of control; in short: as §2
HCT-15 = test: Growth inhibition of human HCT15 cells at 10 uM relative to control; conditions: values are per cent of control; in short: as §2
DU-145 = test: Growth inhibition of human DU145 cells at 10 uM relative to control; conditions: values are per cent of control; in short: as §2
cells [5] = conditions: Homo sapiens, Cancer cell lines; remark: listed apart in the source
NCI-H322M = test: Growth inhibition of human NCI-H322M cells at 10 uM relative to control; conditions: values are per cent of control; in short: as §2
NCI-H522 = test: Growth inhibition of human NCI-H522 cells at 10 uM relative to control; conditions: values are per cent of control; in short: as §2
[6] = Growth inhibition of human Hs 578T cells at 10 uM relative to control; conditions: values are per cent of control; in short: as §2
BT-549 = test: Growth inhibition of human BT549 cells at 10 uM relative to control; conditions: values are per cent of control; in short: as §2
TK-10 = test: Growth inhibition of human TK10 cells at 10 uM relative to control; conditions: values are per cent of control; in short: as §1
786-0 = test: Growth inhibition of human 786-0 cells at 10 uM relative to control; conditions: values are per cent of control; in short: as §2
cells [7] = conditions: Homo sapiens, Cancer cell lines; remark: listed apart in the source
NCI-H23 = test: Growth inhibition of human NCI-H23 cells at 10 uM relative to control; conditions: values are per cent of control; in short: as §2
OVCAR-3 = test: Growth inhibition of human OVCAR-3 cells at 10 uM relative to control; conditions: values are per cent of control; in short: as §2
IGROV-1 = test: Growth inhibition of human IGROV1 cells at 10 uM relative to control; conditions: values are per cent of control; in short: as §2
LOX IMVI = test: Growth inhibition of human LOXIMVI cells at 10 uM relative to control; conditions: values are per cent of control; in short: as §2
MDA-MB-231 = test: Growth inhibition of human MDA-MB-231 cells at 10 uM relative to control; conditions: values are per cent of control; in short: as §2
SNB-75 = test: Growth inhibition of human SNB75 cells at 10 uM relative to control; conditions: values are per cent of control; in short: as §1
ACHN = test: Growth inhibition of human ACHN cells at 10 uM relative to control; conditions: values are per cent of control; in short: as §2
SK-MEL-28 = test: Growth inhibition of human SK-MEL-28 cells at 10 uM relative to control; conditions: values are per cent of control; in short: as §2
KM12 = test: Growth inhibition of human KM12 cells at 10 uM relative to control; conditions: values are per cent of control; in short: as §2
CCRF-CEM = test: Growth inhibition of human CCRF-CEM cells at 10 uM relative to control; conditions: values are per cent of control; in short: as §2
SN12C = test: Growth inhibition of human SN12C cells at 10 uM relative to control; conditions: values are per cent of control; in short: as §2
HCC 2998 = test: Growth inhibition of human HCC2998 cells at 10 uM relative to control; conditions: values are per cent of control; in short: as §2
T47D = test: Growth inhibition of human T47D cells at 10 uM relative to control; conditions: values are per cent of control; in short: as §1
SK-MEL-5 = test: Growth inhibition of human SK-MEL-5 cells at 10 uM relative to control; conditions: values are per cent of control; in short: as §2
SF-268 = test: Growth inhibition of human SF268 cells at 10 uM relative to control; conditions: values are per cent of control; in short: as §2

## O=C(/C=C/c1cn(CC(=O)c2ccccc2)nn1)NO
UACC-257
  growth, % of control at 10 µM: 43.9%
HT-29
  growth, % of control at 10 µM: 60%
SF-295
  growth, % of control at 10 µM: 15.3%
Malme-3M
  growth, % of control at 10 µM: 6.42%
CAKI-1
  growth, % of control at 10 µM: 63.9%
HL-60(TB)
  growth, % of control at 10 µM: 258%
U-251
  growth, % of control at 10 µM: 76%
PC-3
  growth, % of control at 10 µM: 57.8%
SK-OV-3
  growth, % of control at 10 µM: 81.9%
MDA-MB-468
  growth, % of control at 10 µM: 64.6%
SF-539
  growth, % of control at 10 µM: 86.4%
UO-31
  growth, % of control at 10 µM: 45.3%
NCI-H460
  growth, % of control at 10 µM: 62.5%
Leukemia cell
  inhibition at 10 µM: 104%
MOLT-4
  growth, % of control at 10 µM: 83%
Cells [1]
  inhibition at 10 µM: 53%
OVCAR-8
  growth, % of control at 10 µM: 45.1%
Cells [2]
  inhibition at 10 µM: 65%
SNB-19
  growth, % of control at 10 µM: 101%
OVCAR-4
  growth, % of control at 10 µM: 77.8%
M14
  growth, % of control at 10 µM: 49.5%
A549
  growth, % of control at 10 µM: 54.1%
Cells [3]
  growth percent at 10 µM: 78%
HCT-116
  growth, % of control at 10 µM: 30.7%
MCF7
  growth, % of control at 10 µM: 77.8%
K562
  growth, % of control at 10 µM: 72.3%
NCI-H226
  growth, % of control at 10 µM: 89.4%
COLO 205
  growth, % of control at 10 µM: 105%
NCI/ADR-RES
  growth, % of control at 10 µM: 14.8%
UACC-62
  growth, % of control at 10 µM: 61.2%
SK-MEL-2
  growth, % of control at 10 µM: 61.7%
[4]
  growth, % of control at 10 µM: 55.6%
MDA-MB-435
  growth, % of control at 10 µM: 23.3%
Melanoma cell
  inhibition at 10 µM: 60%
HOP-62
  growth, % of control at 10 µM: 30.1%
OVCAR-5
  growth, % of control at 10 µM: 65%
EKVX
  growth, % of control at 10 µM: 54.6%
HCT-15
  growth, % of control at 10 µM: 117%
DU-145
  growth, % of control at 10 µM: 75.2%
Cells [5]
  growth percent at 10 µM: 65%
NCI-H322M
  growth, % of control at 10 µM: 41.3%
NCI-H522
  growth, % of control at 10 µM: 31.1%
[6]
  growth, % of control at 10 µM: 211%
BT-549
  growth, % of control at 10 µM: 72.1%
TK-10
  growth, % of control at 10 µM: 46.7%
786-0
  growth, % of control at 10 µM: 39.9%
Cells [7]
  inhibition at 10 µM: 67%
NCI-H23
  growth, % of control at 10 µM: 69.2%
OVCAR-3
  growth, % of control at 10 µM: 57.7%
IGROV-1
  growth, % of control at 10 µM: 64.2%
LOX IMVI
  growth, % of control at 10 µM: 88.3%
MDA-MB-231
  growth, % of control at 10 µM: 96.9%
SNB-75
  growth, % of control at 10 µM: 53.9%
ACHN
  growth, % of control at 10 µM: 82.5%
SK-MEL-28
  growth, % of control at 10 µM: 82.2%
KM12
  growth, % of control at 10 µM: 78%
CCRF-CEM
  growth, % of control at 10 µM: 48.6%
SN12C
  growth, % of control at 10 µM: 86.2%
HCC 2998
  growth, % of control at 10 µM: 71.1%
T47D
  growth, % of control at 10 µM: 64.7%
SK-MEL-5
  growth, % of control at 10 µM: 92.9%
SF-268
  growth, % of control at 10 µM: 71.9%
